STAT3 act = STAT3 signaling activation. U3A cells, IL-6 STAT3-luciferase reporter, luminescence; 100% = signal with IL-6 EC80 alone. activation (% of control), % at 5.6 µM. 190,000 compounds, 0.91% hits. AID 871;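 active means activation above the screen-wide mean of compound activation plus 3 SD, cut at about 130% in these data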
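Test system: Human STAT1-deficient U3A cells with stable STAT3-luciferase reporter | Also added: Interleukin-6, 33 ng/mL | Timing: Compound pre-incubation 1 h before IL-6, then 6 h stimulation at 37 °C | Technique: Luciferase reporter luminescence | Read-out: Percent of IL-6-only median luminescence | Benchmarks: IL-6-only wells as 100% reference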
STAT1 blocker = reduces IFN-gamma driven STAT1 reporter signal. inhibition, % at 5.5 µM. NIH 3T3 STAT1-luciferase reporter, luminescence. 200,000 compounds, 0.35% hits. AID 920;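 active means inhibition above a set limit, the mean inhibition across all tested compounds plus 3 SD, cut at about 34% in these data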
STAT3 blocker = inhibitors of IL-6 induced STAT3 signaling. U3A cells, IL-6 STAT3-luciferase reporter, luminescence; host cell line lacks STAT1. inhibition, % at 5.5 µM. 190,000 compounds, 0.89% hits. AID 862;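 active means inhibition above the mean inhibition across all screened compounds plus 3 SD, cut at about 44% in these data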
PPC-1+TRAIL kill = kills PPC-1 cancer cells in the presence of TRAIL; PPC-1 cells + TRAIL, ATPLite viability luminescence; cell killing (% activity), % at 4 µM or 5 µM; 220,000 compounds, 0.41% hits; AID 1443;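 active means cell killing above 50% in the first pass at 4 µM, then a duplicate retest at 5 µM averaging 50% or more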
TRAIL sens C8 = sensitizes caspase-8 expressing cells to TRAIL; NB7+C8 cells + TRAIL, ATPlite viability luminescence; inhibition (viability loss, TRAIL sensitization), % at 10 µM; 360,000 compounds, 1% hits; AID 624354;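 active means compounds causing at least 50% loss of cell viability in the single-dose screen, relative to plate controls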
Of the large screens only hits and unclear results are named; the others gave an inactive call. This is a sample that favours compounds with a hit; in the whole collection about 1.8% have one here.

Cc1ccccc1-n1c(C)cc(/C=C(\C#N)C(=O)NCC2CCCO2)c1C (stereo not given)	PPC-1+TRAIL kill 55
O=C(O)c1cc2c(N3CCC(Cc4ccccc4)CC3)ncnc2s1	none
CC(CCc1ccccc1)NC(=O)c1ccc(C(=O)NC(C)CCc2ccccc2)cc1 (stereo not given)	STAT3 blocker 60
O=C(CN1C(=O)NC2(CCCCC2)C1=O)Nc1ccc2c(c1)CCC2	STAT3 act 134
CC1(c2nc3ccccc3[nH]2)CCCC2=Nc3ccccc3CN21 (stereo not given)	none (no result: STAT3 act, STAT1 blocker, STAT3 blocker, PPC-1+TRAIL kill)
COc1ccc2nc(NN=C(C)c3ccccn3)cc(C)c2c1	TRAIL sens C8 69 (no result: STAT3 act, STAT1 blocker, STAT3 blocker, PPC-1+TRAIL kill)
CCc1ccc(C2=NN(C(=O)OC)C(O)(C(F)(F)F)C2)cc1 (stereo not given)	STAT1 blocker 38, STAT3 blocker 69, TRAIL sens C8 55
CC(=O)Oc1ccc(/C=N\NC(=O)c2cc3c(ccc4ccccc43)o2)cc1	TRAIL sens C8 64 (no result: STAT3 act, STAT1 blocker, STAT3 blocker, PPC-1+TRAIL kill)
Cc1ccc(CN2[C@@H](Cc3ccccc3)C(=O)CS2(=O)=O)cc1	TRAIL sens C8 64 (no result: STAT3 act, STAT1 blocker, STAT3 blocker, PPC-1+TRAIL kill)
Nc1ccc(-c2ncc(-c3ccccc3)o2)cc1	TRAIL sens C8 52 (no result: STAT3 act, STAT1 blocker, STAT3 blocker, PPC-1+TRAIL kill)
CCOc1cc(/C=C/c2cc(C(=O)O)c3ccccc3n2)ccc1OC	TRAIL sens C8 58
O=C(NC1CCCc2ccccc21)c1cn2ccccc2n1 (stereo not given)	none
O=C(O)c1cccc(COc2ccc3c(c2)CCC3)c1	TRAIL sens C8 63 (no result: STAT3 act, STAT1 blocker, STAT3 blocker)
O=C(OCC(F)(F)F)c1cccc(COc2ccc3ccccc3c2)c1	STAT1 blocker 88, STAT3 blocker 102
CC(C)c1ccc2oc(-c3cc(N)ccc3O)nc2c1	TRAIL sens C8 66
O=C(O)c1ccc(COc2ccc(CO)cc2Cl)cc1	none
CC1C(=O)N(Cc2cn(Cc3ccco3)nn2)CCS(=O)(=O)N1Cc1ccc(-c2cccc(N(C)C)c2)cc1 (stereo not given)	none (no result: STAT3 act, STAT1 blocker, STAT3 blocker, PPC-1+TRAIL kill)
O=c1c2[nH]c3ccc(F)cc3c2ncn1C1CCCCC1	TRAIL sens C8 51
O=[N+]([O-])c1ccc(Sc2ccncn2)c([N+](=O)[O-])c1	TRAIL sens C8 53 (no result: STAT3 act, STAT1 blocker, STAT3 blocker, PPC-1+TRAIL kill)
O=C(c1cccs1)N1CCCC(c2nc3c(nnn3Cc3ccccc3)c(=O)[nH]2)C1 (stereo not given)	none (no result: STAT3 act, STAT1 blocker, STAT3 blocker)
O=C(NN1C(=O)NC2(CCCCC2)C1=O)c1cccs1	none (no result: STAT3 act, STAT1 blocker, STAT3 blocker, PPC-1+TRAIL kill)
COc1cc(/C=C/[N+](=O)[O-])ccc1OCc1cccc(C(=O)O)c1	STAT1 blocker 90, STAT3 blocker 93 (no result: TRAIL sens C8)
CC(=O)c1cn(CC(=O)Nc2c(C)cccc2C)c2ccccc12	none
O=C(Nc1nnc(-c2ccccc2)o1)NC1CCCCC1	TRAIL sens C8 61
O=C(Nc1ccc(OCC(F)(F)C(F)F)c(C(F)(F)F)c1)c1ccc(Cl)cc1	TRAIL sens C8 77 (no result: PPC-1+TRAIL kill)
Cc1c(C(=O)NCc2ccc3c(c2)OCO3)oc2ccc(S(=O)(=O)N3CCC(C)CC3)cc12	none
COc1ccc(CCCC(=O)N/N=C/c2cccc(OC)c2O)cc1C	TRAIL sens C8 52
O=C1c2ccccc2C(=O)N1OCc1cccc(Cl)c1	none
CC(C)(C)c1ccc(C(O)c2ncc(-c3ccccc3F)[nH]2)cc1 (stereo not given)	none (no result: STAT3 act, STAT1 blocker, STAT3 blocker, PPC-1+TRAIL kill)
COc1ccc(-c2nc3ccccc3c(=O)[nH]2)cc1	TRAIL sens C8 66 (no result: STAT3 act, STAT1 blocker, STAT3 blocker, PPC-1+TRAIL kill)
COc1ccccc1C(=O)Nc1nnc([C@H]2C[C@H](O)[C@@H](CO)O2)s1	none (no result: STAT3 act, STAT1 blocker, STAT3 blocker, PPC-1+TRAIL kill)
CN(C)C(=S)N=Nc1[nH]c2ccccc2c1O	STAT3 act 152 (no result: TRAIL sens C8)
COC(=O)N/N=C/c1c[nH]c2ccccc12	none
C=CCOc1ccc(CNc2ccc3[nH]c(=O)[nH]c3c2)cc1OC	none
COc1cc2c(cc1OC)C(c1ccccc1)N(C(=O)CCl)CC2 (stereo not given)	TRAIL sens C8 86
CCn1cc(C(=O)N2CCc3ccccc32)c(=O)c2cc(S(=O)(=O)N(C)C3CCCCC3)ccc21	none
CN(C)S(=O)(=O)c1ccc(N2CCN(S(=O)(=O)c3ccc(F)cc3)CC2)c(Cl)c1	TRAIL sens C8 53
Nc1nc(CCl)nc(Nc2cccc3ccccc23)n1	TRAIL sens C8 95 (no result: STAT3 act, STAT1 blocker, STAT3 blocker)
Cc1ccc(S(=O)(=O)N2C[C@H]3C(=O)C[C@@H](c4ccccc4F)N(S(=O)(=O)c4ccc(C)cc4)[C@H]3C[C@H]2c2cccc3ccccc23)cc1	none (no result: STAT3 act, STAT1 blocker, STAT3 blocker, PPC-1+TRAIL kill)
CN1CCc2c(sc3nc(SCC(=O)N4CCOCC4)n(-c4ccc(Cl)cc4)c(=O)c23)C1	none (no result: STAT3 act, STAT1 blocker, STAT3 blocker, PPC-1+TRAIL kill)
O=C(Nc1nc(-c2cccs2)cs1)c1ccc(S(=O)(=O)N2CCCC2)cc1	none
O=C1C=C(c2c(O)ccc3ccccc23)c2ccccc2C1=O	TRAIL sens C8 86 (no result: STAT3 act, STAT1 blocker, STAT3 blocker, PPC-1+TRAIL kill)
CCOc1cc(/C=C/c2cc(C(=O)O)c3ccccc3n2)ccc1O	none
C=CCOc1ccc(/C=C/C(=O)N2CCCN(S(=O)(=O)c3c(C)noc3C)CC2)cc1	none (no result: STAT3 act, STAT1 blocker, STAT3 blocker, PPC-1+TRAIL kill)
CN1C[C@@H]2[C@@H]3C(=O)N(Cc4ccccc4)C(=O)[C@@H]3[C@](Cc3ccccc3)(C1=O)N2C(=O)c1ccc(C(C)(C)C)cc1	TRAIL sens C8 65 (no result: STAT3 act, STAT1 blocker, STAT3 blocker, PPC-1+TRAIL kill)
COCCNC(=O)/C(C#N)=C/c1cc(C)n(-c2ccc(C)cc2)c1C	TRAIL sens C8 62
Cc1noc(C)c1CSCC(=O)N(C)CC(=O)Nc1ccccc1Br	none (no result: STAT3 act, STAT1 blocker, STAT3 blocker, PPC-1+TRAIL kill)
Cn1c(C(=O)NCCC2=CCCCC2)cc2c(=O)n3ccccc3nc21	TRAIL sens C8 60
CCOC(=O)c1sc2nc(-c3ccccc3)ccc2c1N	PPC-1+TRAIL kill 58, TRAIL sens C8 77
CC(=O)N1CCN(C(c2ccccc2)c2nnnn2C(C)(C)C)CC1 (stereo not given)	none (no result: STAT3 act, STAT1 blocker, STAT3 blocker, PPC-1+TRAIL kill)
CCOc1ccc(OCc2cccc(C(=O)N3CCCCCC3)c2)cc1	STAT1 blocker 71, STAT3 blocker 80
CCN(CC)S(=O)(=O)c1ccc(N2CC(C(=O)N3Cc4ccccc4CC3C(N)=O)CC2=O)cc1 (stereo not given)	none (no result: STAT3 act, STAT1 blocker, STAT3 blocker, PPC-1+TRAIL kill)
